Measured values published in ChEMBL document CHEMBL4400576, “Identification of Pyrazolo[1,5-a]pyridine-3-carboxamide Diaryl Derivatives as Drug Resistant Antituberculosis Agents” (ACS Med Chem Lett, 2019).
Values after ≈ are worked out from the molar mass of the structure shown.

Assays:
[1] = test system: Mycobacterium tuberculosis; assay: Antibacterial activity against Mycobacterium tuberculosis H37Rv after 7 days by microplate alamar blue assay; format: functional; conditions: 168 h
Outline: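 MIC against H37Rv by MABA. Primary screen run at 0.02 to 5 μg/mL. Compounds retested at 0.002 to 0.5 μg/mL.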

Vero = assay: Cytotoxicity against African green monkey Vero cells measured after 72 hrs by CellTiter 96 aqueous non-radioactive cell proliferation assay; format: cell-based; conditions: Chlorocebus sabaeus
Outline: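 Vero cells were exposed to compound, and cytotoxicity was reported as IC50 in µg/mL.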

[2] = Selectivity index, ratio of IC50 for African green monkey Vero cells to MIC>=90 for Mycobacterium tuberculosis H37Rv; format: toxicity; conditions: read-out: Selectivity Index
Outline: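 SI is Vero cell IC50 divided by MABA MIC against H37Rv, with MIC tested at 0.002 to 0.5 μg/mL.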

[3] = AUC (0 to infinity) in Sprague-Dawley rat at 10 mg/kg, po by LC-MS/MS analysis; format: ADME, organism-based; design: dose 10 mg/kg, route oral, time infinity; conditions: in vivo
Outline: (§1)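 Rats received a single dose of compound, either intravenously at 2.5 mg/kg or orally at 10 mg/kg, in separate arms. Plasma parameters were AUC0-∞ (h*µg/L), Cmax (µg/L), Tmax, T1/2 and MRT (h). Oral bioavailability F (%) was derived from the oral and intravenous arms.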

[4] = Cmax in Sprague-Dawley rat at 10 mg/kg, po by LC-MS/MS analysis; format: ADME, organism-based; design: dose 10 mg/kg, route oral; conditions: in vivo; outline: as §1
[5] = Tmax in Sprague-Dawley rat at 10 mg/kg, po by LC-MS/MS analysis; format: ADME, organism-based; conditions: in vivo; outline: as §1
[6] = Half life in Sprague-Dawley rat at 10 mg/kg, po by LC-MS/MS analysis; format: ADME, organism-based; conditions: in vivo; outline: as §1
[7] = MRT (0 to infinity) in Sprague-Dawley rat at 10 mg/kg, po by LC-MS/MS analysis; format: ADME, organism-based; conditions: in vivo; outline: as §1
[8] = Oral bioavailability in Sprague-Dawley rat at 10 mg/kg by LC-MS/MS analysis; format: ADME, organism-based; conditions: in vivo; outline: as §1
[9] = AUC (0 to infinity) in Sprague-Dawley rat at 2.5 mg/kg, iv by LC-MS/MS analysis; format: ADME, organism-based; design: dose 2.5 mg/kg, route intravenous, time infinity; conditions: in vivo; outline: as §1
[10] = Cmax in Sprague-Dawley rat at 2.5 mg/kg, iv by LC-MS/MS analysis; format: ADME, organism-based; design: dose 2.5 mg/kg, route intravenous; conditions: in vivo; outline: as §1
[11] = Tmax in Sprague-Dawley rat at 2.5 mg/kg, iv by LC-MS/MS analysis; format: ADME, organism-based; conditions: in vivo; outline: as §1
[12] = Half life in Sprague-Dawley rat at 2.5 mg/kg, iv by LC-MS/MS analysis; format: ADME, organism-based; conditions: in vivo; outline: as §1
[13] = MRT (0 to infinity) in Sprague-Dawley rat at 2.5 mg/kg, iv by LC-MS/MS analysis; format: ADME, organism-based; conditions: in vivo; outline: as §1

SMILES | MIC90 [1] [mg/L] | IC50 (Vero) [mg/L] | selectivity ratio [2] | other results
COc1ccn2nc(C)c(C(=O)NCc3nnc(-c4ccc(OC(F)(F)F)cc4)o3)c2c1 | > 5 | – | – | –
COc1ccn2nc(C)c(C(=O)NCc3ccc(-c4ccc(OC(F)(F)F)cc4)c(OC)c3)c2c1 | – | 11.8 (≈ 24.3 µM) | 1680 | –
COc1ccn2nc(C)c(C(=O)NCc3ncc(-c4ccc(OC(F)(F)F)cc4)[nH]3)c2c1 | > 5 | – | – | –
COc1ccn2nc(C)c(C(=O)NCc3ccc(-c4ccc(OC(F)(F)F)cc4)cc3C)c2c1 | 0.57 (≈ 1.21 µM) | – | – | –
COc1ccn2nc(C)c(C(=O)NCc3ccc(-c4ccc(OC(F)(F)F)cc4)cc3F)c2c1 | – | > 50 | > 7140 | –
COc1ccn2nc(C)c(C(=O)NCc3ccc(-c4ccc(OC(F)(F)F)cc4)c(C(F)(F)F)c3)c2c1 | – | 11.6 (≈ 22.2 µM) | 402 | –
COc1ccn2nc(C)c(C(=O)NCc3ccc(-c4ccc(OC(F)(F)F)cc4)cc3OC)c2c1 | 0.28 (≈ 0.577 µM) | – | – | –
COc1ccn2nc(C)c(C(=O)NCc3ccc(-c4ccc(OC(F)(F)F)cc4)s3)c2c1 | – | > 50 | > 25000 | –
COc1ccn2nc(C)c(C(=O)NCc3ccc(-c4ccc(OC(F)(F)F)cc4)nc3)c2c1 | – | 28.4 (≈ 62.2 µM) | 535 | –
COc1ccn2nc(C)c(C(=O)NCc3ncc(-c4ccc(OC(F)(F)F)cc4)o3)c2c1 | 1.96 (≈ 4.39 µM) | – | – | –
COc1ccn2nc(C)c(C(=O)NCc3cn(-c4ccc(OC(F)(F)F)cc4)nn3)c2c1 | > 5 | – | – | –
COc1ccn2nc(C)c(C(=O)NCc3cnc(-c4ccc(OC(F)(F)F)cc4)s3)c2c1 | 0.53 (≈ 1.15 µM) | – | – | –
COc1ccn2nc(C)c(C(=O)NCc3ccc(-c4ccc(OC(F)(F)F)cc4)cc3C(F)(F)F)c2c1 | > 5 | – | – | –
COc1ccn2nc(C)c(C(=O)NCc3ccc(-c4ccc(OC(F)(F)F)cc4)cn3)c2c1 | – | > 50 | > 25000 | AUC(0-inf) [3]: 15.6 µg·h/mL; Cmax [4]: 1.43 µg/mL; Tmax [5]: 4.67 h; half-life [6]: 5.1 h; MRT inf [7]: 8.21 h; bioavailability [8]: 41%; AUC(0-inf) [9]: 9 µg·h/mL; Cmax [10]: 4.15 µg/mL; Tmax [11]: 4.8 min; half-life [12]: 3.49 h; MRT inf [13]: 4.02 h
COc1ccn2nc(C)c(C(=O)NCc3ccc(-c4ccc(OC(F)(F)F)cc4)c(F)c3)c2c1 | – | > 50 | > 25000 | –
COc1ccn2nc(C)c(C(=O)NCc3ccc(-c4ccc(OC(F)(F)F)cc4)c(C)c3)c2c1 | – | 3.15 (≈ 6.71 µM) | 242 | –
COc1nc2ccc(Br)cc2cc1[C@@H](c1ccccc1)[C@@](O)(CCN(C)C)c1cccc2ccccc12 [BEDAQUILINE] | 0.02 to 0.03 (≈ 0.036 to 0.054 µM) | > 10 | > 500 | –
NNC(=O)c1ccncc1 [ISONIAZID] | 0.239 to 0.48 (≈ 1.74 to 3.5 µM) | – | – | –
CC(=O)NC[C@H]1CN(c2ccc(N3CCOCC3)c(F)c2)C(=O)O1 [LINEZOLID] | 1.25 to 3.27 (≈ 3.72 to 9.69 µM) | – | – | –
CO[C@H]1/C=C/O[C@@]2(C)Oc3c(C)c(O)c4c(O)c(c(/C=N/N5CCN(C)CC5)c(O)c4c3C2=O)NC(=O)/C(C)=C\C=C\[C@H](C)[C@H](O)[C@@H](C)[C@@H](O)[C@@H](C)[C@H](OC(C)=O)[C@@H]1C [RIFAMPIN] | – | > 100 | > 12500 | –
